From ChEMBL document CHEMBL1125169, “Trifluoromethylacetylenic alcohols as affinity labels: inactivation of estradiol dehydrogenase by a trifluoromethylacetylenic secostradiol” (J Med Chem, 1990) come the findings set out here.

For data set [1], the target named is T1, 17-beta-hydroxysteroid dehydrogenase type 1 (Homo sapiens) (UniProt P14061).
T1 sequence (whole entry): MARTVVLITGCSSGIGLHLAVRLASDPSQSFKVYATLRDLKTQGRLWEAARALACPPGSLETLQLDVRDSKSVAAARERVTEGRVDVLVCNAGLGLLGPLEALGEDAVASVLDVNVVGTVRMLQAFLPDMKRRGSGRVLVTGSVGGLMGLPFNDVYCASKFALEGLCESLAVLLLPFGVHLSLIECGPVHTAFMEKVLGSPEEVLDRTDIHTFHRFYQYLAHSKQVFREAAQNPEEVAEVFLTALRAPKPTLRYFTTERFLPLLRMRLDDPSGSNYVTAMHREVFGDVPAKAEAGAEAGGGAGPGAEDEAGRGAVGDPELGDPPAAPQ
Nature of the data set: Tested by protection experiments to demonstrate the inactivation of estradiol dehydrogenase and the kinetic parameter Kapp was reported at a concentration of 20 uM. Summed up:
(§1)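 Inactivation of estradiol dehydrogenase with inhibitor at 20 μM, either alone or with a protecting ligand: 17β-estradiol or 17α-estradiol at 32 μM, or cofactors at 150 μM. Apparent inactivation rate constant (kapp, min⁻¹) was taken from least-squares fits of the time courses (r ≥ 0.992).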

Data set [2] addresses T1, 17-beta-hydroxysteroid dehydrogenase type 1 (Homo sapiens). Briefly: Tested by protection experiments to demonstrate the inactivation of estradiol dehydrogenase and the kinetic parameter Kapp was reported at a concentration of 150 uM. In outline: as §1
Data set [3] is described as follows: The limiting half life time was reported. Summed up:
(§2)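 Time-dependent inactivation of estradiol dehydrogenase was run at several inhibitor concentrations without NAD⁺, in 1 M carbonate buffer (pH 9.2) with glycerol omitted. Points are the mean of three experiments (two at 80 μM). Pseudo-first-order inactivation kinetics gave Ki and limiting t1/2.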

For data set [4], the target named is T2, 17-beta-hydroxysteroid dehydrogenase type 1 (Homo sapiens, UniProt P14061).
T2 sequence (P14061 whole entry): T1 sequence (whole entry)
Briefly: Tested for time-dependent inactivation of the enzyme that followed pseudo- first- order kinetics in the absence of NAD+ and the Ki values were reported. Summed up:
as §2

Data set [5] concerns the target T2, 17-beta-hydroxysteroid dehydrogenase type 1. Briefly: Tested by protection experiments to demonstrate the inactivation of estradiol dehydrogenase and the kinetic parameter Ki app was reported at a concentration of 20 uM. The following applies: read-out: Ki app. In outline: as §1
Substrate in data set [6]: C#CC(O)[C@@]1(C)CCC2c3ccc(O)cc3CCC2C1

On to `NC(=O)c1ccc[n+]([C@@H]2O[C@H](COP(=O)([O-])OP(=O)(O)OC[C@H]3O[C@@H](n4cnc5c(N)ncnc54)[C@H](O)[C@@H]3O)[C@@H](O)[C@H]2O)c1`, for which, in data set [1], the K app was 0.013 min⁻¹. As for `C[C@]12CC[C@@H]3c4ccc(O)cc4CC[C@H]3[C@@H]1CC[C@@H]2O`, in data set [1], the K app came out at 0.013 min⁻¹. On the same count and under the same terms, next, `C[C@]12CC[C@@H]3c4ccc(O)cc4CC[C@H]3[C@@H]1CC[C@H]2O`: 0.01 min⁻¹. Still for that read-out and setting: next, `NC(=O)C1=CN(C2OC(COP(=O)(O)OP(=O)(O)OC[C@H]3O[C@@H](n4cnc5c(N)ncnc54)[C@H](O)[C@@H]3O)[C@H](O)[C@@H]2O)C=CC1` (stereo not given in full): 0.025 min⁻¹.

With `C[C@]1(C(O)C#CC(F)(F)F)CCC2c3ccc(O)cc3CCC2C1` (stereo not given in full), the K app in data set [2] was found to be 0.014 min⁻¹; in data set [1] it was 0.026 min⁻¹. Besides, the half-life in data set [3] was 7 min. In data set [4], this molecule had a Ki of 59 µM. With `C#CC(=O)[C@@]1(C)CCC2c3ccc(O)cc3CCC2C1` (stereo not given in full), the Ki in data set [5] is 2.8 µM.

In data set [1], `C[C@]12CC[C@@H]3c4ccc(O)cc4CC[C@H]3[C@@H]1CC[C@@H]2O.NC(=O)C1=CN([C@@H]2O[C@H](COP(=O)(O)OP(=O)(O)OC[C@H]3O[C@@H](n4cnc5c(N)ncnc54)[C@H](O)[C@@H]3O)[C@@H](O)[C@H]2O)C=CC1` had a K app of 0.013 min⁻¹. `C[C@@]1(C(O)C#CC(F)(F)F)CCC2c3ccc(O)cc3CCC2C1` (single isomer, unassigned): the figures for the K app in data set [2] and in data set [1] were 0.011 min⁻¹ and 0.021 min⁻¹, respectively. Besides, the half-life in data set [3] is 8 min. The Ki in data set [4] amounted to 65 µM.

B1: 17-beta-hydroxysteroid dehydrogenase type 1 (Homo sapiens), P14061 (protein)
chain: T1 sequence (whole entry)
In the case of B1, the Michaelis-Menten constant (Km) in data set [6] worked out at 79 µM.
